# A selection: hits, their analogues and other compounds. The true share with any hit is near 2.2%.
# PERK inhibitor – blocks human PERK kinase; CHO PERK-DD fusion, SEAP luminescence translation reporter; inhibition, % at 5.6 µM; Q9NZJ5; hit rate 0.17% among 220,000; AID 1416;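 active = inhibition above the mean inhibition of all tested compounds plus 3 SD, set separately per screening campaign, cut at about 2.9% in these data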;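 note: PERK kinase domain activated by AP20187 dimerizer at 100 nM; 0% = DMSO with dimerizer and 100% = rapamycin at 8.4 µM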
# Hck-Nef inh – inhibitors of human Hck kinase activated by Nef; P08631; Recombinant Hck-YEEI plus Nef, Z-Lyte FRET kinase assay; inhibition, % at 20 µM; hit rate 0.68% among 220,000; AID 463187;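 active = Hck-Nef kinase inhibition above about 50%, limit read from the data; inactive = inhibition below that limit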;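 note: 0% = DMSO with Hck plus Nef and 100% = Hck alone without Nef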
# RanGTP-Imp inh – disruptors of Ran-importin-beta complex formation – biochemical, FRET, CFP-Ran, YFP-importin-beta, homogeneous, primary screen | inhibition, % (no concentration beside the values) | hit rate 1.1% among 300,000 | AID 2216 | cell-free CFP-Ran/YFP-importin-beta FRET ratio;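 active = more than half of the replicate wells show a fall in the fluorescence ratio signal beyond about 16%, limit read from the data, passing the limit was not always enough; inconclusive = exactly half of the replicate wells pass the set limit; inactive = fewer than half of replicates pass the limit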;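 note: 0% = DMSO wells and 100% = Ran loaded with GDP instead of GTP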
# Runt-SMMHC FRET – blocks binding of human RUNX1 Runt domain to CBFb-SMMHC; Q01196+Q13951; Cerulean-Runt/Venus-CBFb-SMMHC FRET ratio 530/480, 1 h; inhibition, % at 20 µM; hit rate 0.74% among 220,000; AID 1434;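 active = mean inhibition across duplicate retests at 20 µM reaching about 50%, limit read from the data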;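 note: 0% = DMSO wells and 100% = wells with excess untagged CBFb-SMMHC; inhibitors lower the FRET ratio by blocking Runt binding to CBFb-SMMHC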
# eIF4E 4G PPI – inhibitors of eIF4E and eIF4G interaction in translation initiation; inhibition, % at 21.7 µM; TR-FRET eIF4E-eIF4GI(517-606) binding, 2 h; hit rate 0.37% among 220,000;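 active = inhibition above about 30%, limit read from the data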;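 note: 0% = full FRET control wells and 100% = background wells lacking eIF4GI fragment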
# Runt-CBFb FRET – inhibitors of human RUNX1 Runt domain binding to CBFb | Q01196+Q13951 | Cerulean-Runt/Venus-CBFb FRET ratio 530/480, 1 h | inhibition, % at 20 µM | hit rate 0.46% among 220,000;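 active = inhibition over about 50% at 20 µM in the single-dose screen, limit read from the data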;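 note: 0% = DMSO wells and 100% = excess unlabeled CBFb competitor control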
#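 Reagent – Venus-CBFb binding partner, 100 nM · Assay system – Cerulean-tagged RUNX1 Runt domain (FRET donor) fusion protein · Input – 100 nM per protein · Incubation – two 1 h room-temperature incubations shielded from light · Measured by – FRET fluorescence · Medium – Tris buffer pH 7.5 with salts and BSA · Benchmarks – unlabeled CBFb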
# Runt-CBFb TRFRET – disrupts human RUNX1 Runt domain binding to CBFb; shares compounds with Runt-CBFb FRET; TR-FRET RUNX1 Runt domain-CBFb binding; inhibition, % at 20 µM; hit rate 20% among 480; AID 1502; in the data active = inhibition above about 40%
# * = called active by the depositor; ? = inconclusive; · = not tested or not shown; [ ] = remark or other dose.
SMILES,PERK inhibitor,Hck-Nef inh,RanGTP-Imp inh,Runt-SMMHC FRET,eIF4E 4G PPI,Runt-CBFb FRET,others
CCOC(=O)c1c(C)n(CCOC)c2ccc(O)cc12,1,2,-1,0,11,0,
CCCNC(=O)c1c(N)n(Cc2ccc3c(c2)OCO3)c2nc3ccccc3nc12,-1,3,·,20,-4,5,
C=CC[N+]1(C)C2CCC1CC(O)C2 (configuration not stated),2,10,-1,0,2,-1,
O=S1(=O)CC2(N3CCOCC3)CCCCCCC21 (configuration not stated),0,0,?,1,2,80*,Runt-CBFb TRFRET=-10
CC(C)CCNC(=O)c1c(N)n(Cc2ccc3c(c2)OCO3)c2nc3ccccc3nc12,0,-1,77*,34,-45,6,
CN(C)CCSCc1nnc2n1-c1ccc(Cl)cc1C(c1ccccc1Cl)=NC2,·,·,0,·,·,·,
N=C1c2ccccc2CN1NC(=O)c1ccc(Br)o1,·,·,3,·,·,·,
CCOC(=O)CC(NC(=O)C(Cc1ccc(N(CCCl)CCCl)cc1)NC(C)=O)C(=O)OCC (configuration not stated),1,19,-4,·,0,·,
O=C(O)CCC(=O)NCCC1=c2ccccc2=N/C1=C\c1c(O)n(Cc2ccc(F)cc2)c(=S)[nH]c1=O,1,22,1,58*,60*,14,
C[C@]12CC[C@@H]3c4ccc(O)c(O)c4CC[C@H]3[C@@H]1CC[C@@H]2O,1,·,?,66*,42*,54*,Runt-CBFb TRFRET=52*
Cc1ccc(CN(Cc2ccccc2)C(=S)NCC(=O)N2CCC3(CC2)OCCO3)o1,-1,10,2,-1,80*,-2,
COCCNC(=O)c1c(NC(=O)c2ccc(Br)o2)n(Cc2ccccc2)c2nc3ccccc3nc12,0,5,58*,·,12,16,
CCN(CC)c1ccc(C=C2C(=O)NC(=S)NC2=O)cc1,-1,9,-4,40,9,30,
CCN1C[C@]2(COC(=O)c3ccccc3N)CC[C@H](OC)C34[C@@H]5C[C@H]6[C@H](OC)[C@@H]5[C@](O)(C[C@@H]6OC)[C@@](O)([C@H]13)[C@@H](OC)[C@@H]42,·,·,3,·,·,·,
CCCCCn1c(NC(=O)c2ccco2)c(C(=O)OCC)c2nc3ccccc3nc21,-1,6,79*,102*,4,30,
O=C(Nc1ccc(F)cc1)c1c(O)c2c(n(Cc3ccccc3)c1=O)CCCC2,0,-6,-2,-5,5,-7,
CC(C)CN(CC(C)C)c1ccc(C=C2C(=O)NC(=S)NC2=O)cc1[N+](=O)[O-],2,2,-2,8,62*[fluorescence artefact?],-2,
O=C(Nc1cccnc1)c1c(O)c2c(n(Cc3ccccc3)c1=O)CCCC2,0,0,-3,5,61*,-9,
COCCOC(=O)c1c(N)n(Cc2ccc(OC)cc2)c2nc3ccccc3nc12,-1,22,9,105*,6,52*,Runt-CBFb TRFRET=31
COc1ccc(CCNC(=O)COC(=O)Cc2ccccc2)cc1,1,-1,0,0,1,-2,
COCCCNC(=O)c1c(NC(=O)c2ccco2)n(Cc2ccccc2)c2nc3ccccc3nc12,2,12,44*,·,-7,42,
CCOC(=O)c1c(NS(=O)(=O)c2ccccc2)n(CCCOC)c2nc3ccccc3nc12,0,28,106*,10,10,0,
CN1CCN(c2ccc(N)cc2Cl)CC1,1,24,-2,13,6,-3,
CC(C)CNC(=O)c1c(N)n(Cc2ccc3c(c2)OCO3)c2nc3ccccc3nc12,-2,2,1,56*,0,14,
Cc1ccc(C(=O)NC(O)C(Cl)(Cl)Cl)cc1 (configuration not stated),2,5,-1,-2,1,2,
COc1cc(C)c(CN2CCN(c3ccccc3)CC2)cc1C,0,2,4,3,-4,4,
COCCCn1c(N)c(C(=O)OCCOC)c2nc3ccccc3nc21,-1,38,?,116*,4,81*,Runt-CBFb TRFRET=25
